Measured values: ChEMBL document CHEMBL2424602, “Mannich bases of 7-piperazinylquinolones and kojic acid derivatives: synthesis, in vitro antibacterial activity and in silico study” (2013)
Converted amounts (≈) assume the structure as drawn.

Experiments:
Assay type in all cases: functional
Klebsiella pneumoniae = assay: Antibacterial activity against Klebsiella pneumoniae ATCC 10031 assessed as growth inhibition after 18 hrs by agar dilution method; conditions: ATCC 10031, 18 h
Outline: (§1)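 MIC read by conventional agar dilution. Compounds were dissolved at 10.0 mg in 1 mL DMSO and diluted with 9 mL distilled water to make the stock. Two-fold serial dilutions were made in molten sterile Mueller-Hinton agar, with final levels starting at 100, 50, 25, 12.5, 6.25, 3.13, 1.56 and lower.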

Escherichia coli = assay: Antibacterial activity against Escherichia coli ATCC 8739 assessed as growth inhibition after 18 hrs by agar dilution method; conditions: ATCC 8739, 18 h; outline: as §1
Pseudomonas aeruginosa [1] = assay: Antibacterial activity against Pseudomonas aeruginosa ATCC 9027 assessed as growth inhibition after 18 hrs by agar dilution method; conditions: ATCC 9027, 18 h; outline: as §1
Bacillus spizizenii = assay: Antibacterial activity against Bacillus subtilis ATCC 6633 assessed as growth inhibition after 18 hrs by agar dilution method; conditions: ATCC 6633, 18 h; outline: as §1
[2] = tested on: Staphylococcus epidermidis; assay: Antibacterial activity against Staphylococcus epidermidis ATCC 12228 assessed as growth inhibition after 18 hrs by agar dilution method; conditions: ATCC 12228, 18 h; outline: as §1
Staphylococcus aureus [3] = assay: Antibacterial activity against Staphylococcus aureus ATCC 6538 assessed as growth inhibition after 18 hrs by agar dilution method; conditions: ATCC 6538, 18 h; outline: as §1
Pseudomonas aeruginosa [4] = assay: Potency index, ratio of norfloxacin MIC to compound MIC for Pseudomonas aeruginosa ATCC 9027
Staphylococcus aureus [5] = assay: Potency index, ratio of norfloxacin MIC to compound MIC for Staphylococcus aureus ATCC 6538

SMILES | MIC (Klebsiella pneumoniae) | MIC (Escherichia coli) | MIC (Pseudomonas aeruginosa [1]) | MIC (Bacillus spizizenii) | MIC [2] | MIC (Staphylococcus aureus [3]) | Ratio (Pseudomonas aeruginosa [4]) | Ratio (Staphylococcus aureus [5])
CCn1cc(C(=O)O)c(=O)c2cc(F)c(N3CCN(Cc4oc(CO)cc(=O)c4O)CC3)cc21 | 1.56 µg/mL (≈ 3.29 µM) | 0.78 µg/mL (≈ 1.65 µM) | 3.12 µg/mL (≈ 6.6 µM) | 0.78 µg/mL (≈ 1.65 µM) | 6.25 µg/mL (≈ 13.2 µM) | 3.12 µg/mL (≈ 6.6 µM) |  | 
CCn1cc(C(=O)O)c(=O)c2cc(F)c(N3CCN(Cc4oc(CO)cc(=O)c4O)C(C)C3)c(F)c21 (racemic) | 1.56 µg/mL (≈ 3.09 µM) | 0.39 µg/mL (≈ 0.772 µM) | 3.12 µg/mL (≈ 6.18 µM) | 3.12 µg/mL (≈ 6.18 µM) | 6.25 µg/mL (≈ 12.4 µM) | 3.12 µg/mL (≈ 6.18 µM) |  | 
O=C(O)c1cn(C2CC2)c2cc(N3CCN(Cc4oc(CCl)cc(=O)c4O)CC3)c(F)cc2c1=O | 0.195 µg/mL (≈ 0.387 µM) | 0.78 µg/mL (≈ 1.55 µM) | 0.195 µg/mL (≈ 0.387 µM) | 0.39 µg/mL (≈ 0.774 µM) | 0.39 µg/mL (≈ 0.774 µM) | 0.097 µg/mL (≈ 0.192 µM) | 8 | 4
CCn1cc(C(=O)O)c(=O)c2cc(F)c(N3CCNCC3)cc21 [NORFLOXACIN] | 0.39 µg/mL (≈ 1.22 µM) | 0.195 µg/mL (≈ 0.611 µM) | 1.56 µg/mL (≈ 4.89 µM) | 0.195 µg/mL (≈ 0.611 µM) | 0.39 µg/mL (≈ 1.22 µM) | 0.39 µg/mL (≈ 1.22 µM) |  | 
CCn1cc(C(=O)O)c(=O)c2cc(F)c(N3CCN(Cc4oc(CCl)cc(=O)c4O)CC3)cc21 | 0.78 µg/mL (≈ 1.59 µM) | 0.39 µg/mL (≈ 0.793 µM) | 1.56 µg/mL (≈ 3.17 µM) | 1.56 µg/mL (≈ 3.17 µM) | 1.56 µg/mL (≈ 3.17 µM) | 1.56 µg/mL (≈ 3.17 µM) |  | 
COc1c(N2CCN(Cc3oc(CO)cc(=O)c3O)C(C)C2)c(F)cc2c(=O)c(C(=O)O)cn(C3CC3)c12 (stereo unspecified) | 1.56 µg/mL (≈ 2.95 µM) | 0.39 µg/mL (≈ 0.737 µM) | 0.78 µg/mL (≈ 1.47 µM) | 3.12 µg/mL (≈ 5.9 µM) | 3.12 µg/mL (≈ 5.9 µM) | 0.78 µg/mL (≈ 1.47 µM) |  | 
CCn1cc(C(=O)O)c(=O)c2cc(F)c(N3CCN(Cc4oc(CO)cc(=O)c4O)CC3)nc21 | 12.5 µg/mL (≈ 26.3 µM) | 1.56 µg/mL (≈ 3.29 µM) | 12.5 µg/mL (≈ 26.3 µM) | 12.5 µg/mL (≈ 26.3 µM) | 12.5 µg/mL (≈ 26.3 µM) | 6.25 µg/mL (≈ 13.2 µM) |  | 
COc1c(N2CCN(Cc3oc(CCl)cc(=O)c3O)C(C)C2)c(F)cc2c(=O)c(C(=O)O)cn(C3CC3)c12 (stereo unspecified) | 1.56 µg/mL (≈ 2.85 µM) | 1.56 µg/mL (≈ 2.85 µM) | 0.78 µg/mL (≈ 1.42 µM) | 1.56 µg/mL (≈ 2.85 µM) | 1.56 µg/mL (≈ 2.85 µM) | 0.39 µg/mL (≈ 0.712 µM) |  | 
O=C(O)c1cn(C2CC2)c2cc(N3CCN(Cc4oc(CO)cc(=O)c4O)CC3)c(F)cc2c1=O | 1.56 µg/mL (≈ 3.21 µM) | 0.78 µg/mL (≈ 1.61 µM) | 1.56 µg/mL (≈ 3.21 µM) | 3.12 µg/mL (≈ 6.44 µM) | 3.12 µg/mL (≈ 6.44 µM) | 1.56 µg/mL (≈ 3.21 µM) |  | 
